Active and inactive are the calls of the source. The rule behind the calls is not given here.
Key:
Pseudomonas aeruginosa [1] = assay: Induction of biofilm degradation of Pseudomonas aeruginosa clinical isolate 172 at 50 uM incubated for 1 hr by crystal violet staining analysis relative to control; type: functional
Method in brief: (§1)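 Bacteria at 1 × 10^6 CFU/mL in BM2 grown static at 37 °C for 24 h to form biofilm. Wells rinsed of unattached cells, then exposed for 1 h to serial peptide dilutions (1.56–50 μM). Washed, stained with 0.1% crystal violet, A590 read. Biomass given as % of untreated biofilm; no-bacteria wells as blanks. At least three biological repeats.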

Pseudomonas aeruginosa [2] = assay: Induction of biofilm degradation of Pseudomonas aeruginosa clinical isolate 52 at 50 uM incubated for 1 hr by crystal violet staining analysis relative to control; type: functional; method in brief: as §1
Pseudomonas aeruginosa [3] = assay: Antibiofilm activity against Pseudomonas aeruginosa clinical isolate 46 assessed as inhibition of biofilm formation at sub-inhibitory concentration incubated for 24 hrs by crystal violet staining based microtiter plate method; type: functional, organism-based
Method in brief: (§2)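 Washed overnight cultures in BM2 medium at 1 × 10^6 CFU/mL with 2-fold serial peptide dilutions in a U-bottom 96-well plate. Incubated 24 h at 37 °C without agitation. Unattached cells washed off, then 0.1% crystal violet stain read at 590 nm. No-bacteria blanks. Biomass expressed as % of untreated biofilm. At least three biological repeats.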

Pseudomonas aeruginosa [4] = assay: Induction of biofilm degradation of Pseudomonas aeruginosa clinical isolate 40 at 50 uM incubated for 1 hr by crystal violet staining analysis relative to control; type: functional; method in brief: as §1
Pseudomonas aeruginosa [5] = assay: Induction of biofilm degradation of Pseudomonas aeruginosa clinical isolate 46 at 50 uM incubated for 1 hr by crystal violet staining analysis relative to control; type: functional; method in brief: as §1
Pseudomonas aeruginosa [6] = assay: Induction of biofilm degradation of Pseudomonas aeruginosa clinical isolate 24 at sub MIC concentration incubated for 1 hr by crystal violet staining analysis; type: functional; method in brief: as §1
Pseudomonas aeruginosa [7] = assay: Induction of biofilm degradation of Pseudomonas aeruginosa clinical isolate 251 at 50 uM incubated for 1 hr by crystal violet staining analysis; type: functional; method in brief: as §1
Pseudomonas aeruginosa [8] = assay: Induction of biofilm degradation of Pseudomonas aeruginosa clinical isolate 238 at 50 uM incubated for 1 hr by crystal violet staining analysis relative to control; type: functional; method in brief: as §1
Pseudomonas aeruginosa [9] = assay: Induction of biofilm degradation of Pseudomonas aeruginosa clinical isolate 99 at 50 uM incubated for 1 hr by crystal violet staining analysis relative to control; type: functional; method in brief: as §1
Pseudomonas aeruginosa [10] = assay: Induction of biofilm degradation of Pseudomonas aeruginosa clinical isolate 25 at 50 uM incubated for 1 hr by crystal violet staining analysis relative to control; type: functional; method in brief: as §1
Pseudomonas aeruginosa [11] = assay: Induction of biofilm degradation of Pseudomonas aeruginosa clinical isolate 59 at <12.5 uM incubated for 1 hr by crystal violet staining analysis; type: functional; method in brief: as §1
Pseudomonas aeruginosa [12] = assay: Antibiofilm activity against Pseudomonas aeruginosa clinical isolate 72 assessed as inhibition of biofilm formation at sub-inhibitory concentration incubated for 24 hrs by crystal violet staining based microtiter plate method; type: functional, organism-based; method in brief: as §2
Pseudomonas aeruginosa [13] = assay: Inhibition of biofilm formation of Pseudomonas aeruginosa clinical isolate 24 derived from cystic fibrosis patient sputum at 0.09 to 3.12 uM by crystal violet based staining analysis; type: functional, organism-based; conditions: dose 0.09-3.12 µM
Method in brief: (§3)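 CF patient sputum diluted 10-fold with BM2, bacteria added with serial peptide dilutions starting from the highest MIC per isolate. Inoculum suspension 1 × 10^6 CFU/mL. Incubated 24 h at 37 °C without agitation. Unattached cells washed away, then 0.1% crystal violet staining and A590. Biomass given as % of untreated, with no-bacteria blanks.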

Pseudomonas aeruginosa [14] = assay: Induction of biofilm degradation of Pseudomonas aeruginosa clinical isolate 629 at 50 uM incubated for 1 hr by crystal violet staining analysis relative to control; type: functional; method in brief: as §1
Pseudomonas aeruginosa [15] = assay: Inhibition of biofilm formation of Pseudomonas aeruginosa PAO1 in patient derived CF-sputum at 0.09 to 3.12 uM by crystal violet based staining analysis; type: functional, organism-based; conditions: dose 0.09-3.12 µM; method in brief: as §3
Pseudomonas aeruginosa [16] = assay: Induction of biofilm degradation of Pseudomonas aeruginosa clinical isolate 995 at 50 uM incubated for 1 hr by crystal violet staining analysis relative to control; type: functional; method in brief: as §1
Pseudomonas aeruginosa [17] = assay: Induction of biofilm degradation of Pseudomonas aeruginosa clinical isolate 53 at sub MIC concentration incubated for 1 hr by crystal violet staining analysis; type: functional; method in brief: as §1
Pseudomonas aeruginosa [18] = assay: Antibiofilm activity against Pseudomonas aeruginosa clinical isolate 99 assessed as inhibition of biofilm formation at sub-inhibitory concentration incubated for 24 hrs by crystal violet staining based microtiter plate method; type: functional, organism-based; method in brief: as §2
Pseudomonas aeruginosa [19] = assay: Antibiofilm activity against Pseudomonas aeruginosa clinical isolate 629 assessed as inhibition of biofilm formation at sub-inhibitory concentration incubated for 24 hrs by crystal violet staining based microtiter plate method; type: functional, organism-based; method in brief: as §2
Pseudomonas aeruginosa [20] = assay: Antibiofilm activity against Pseudomonas aeruginosa clinical isolate 46 assessed as inhibition of biofilm formation at MIC incubated for 24 hrs by crystal violet staining based microtiter plate method; type: functional, organism-based; method in brief: as §2
Pseudomonas aeruginosa [21] = assay: Induction of biofilm degradation of Pseudomonas aeruginosa clinical isolate 24 incubated for 1 hr by crystal violet staining analysis relative to control; type: functional; conditions: dose 50.0 µM; method in brief: as §1
Pseudomonas aeruginosa [22] = assay: Antibiofilm activity against Pseudomonas aeruginosa clinical isolate 995 assessed as inhibition of biofilm formation at MIC incubated for 24 hrs by crystal violet staining based microtiter plate method; type: functional, organism-based; method in brief: as §2
Pseudomonas aeruginosa [23] = assay: Induction of biofilm degradation of Pseudomonas aeruginosa clinical isolate 71 at 50 uM incubated for 1 hr by crystal violet staining analysis relative to control; type: functional; method in brief: as §1
Pseudomonas aeruginosa [24] = assay: Induction of biofilm degradation of Pseudomonas aeruginosa clinical isolate 29 at 50 uM incubated for 1 hr by crystal violet staining analysis relative to control; type: functional; method in brief: as §1
Pseudomonas aeruginosa [25] = assay: Inhibition of biofilm formation of Pseudomonas aeruginosa clinical isolate 24 derived from cystic fibrosis patient sputum at 0.78 to 25 uM by crystal violet based staining analysis; type: functional, organism-based; conditions: dose 0.78-25 µM; method in brief: as §3
Pseudomonas aeruginosa [26] = assay: Antibiofilm activity against Pseudomonas aeruginosa clinical isolate 24 assessed as inhibition of biofilm formation at sub-inhibitory concentration incubated for 24 hrs by crystal violet staining based microtiter plate method; type: functional, organism-based; method in brief: as §2
Pseudomonas aeruginosa [27] = assay: Induction of biofilm degradation of Pseudomonas aeruginosa clinical isolate 72 at 50 uM incubated for 1 hr by crystal violet staining analysis relative to control; type: functional; method in brief: as §1
Pseudomonas aeruginosa [28] = assay: Inhibition of biofilm formation of Pseudomonas aeruginosa clinical isolate 82 derived from cystic fibrosis patient sputum at 0.09 to 3.12 uM by crystal violet based staining analysis; type: functional, organism-based; conditions: dose 0.09-3.12 µM; method in brief: as §3
Pseudomonas aeruginosa [29] = assay: Induction of biofilm degradation of Pseudomonas aeruginosa clinical isolate 82 at 50 uM incubated for 1 hr by crystal violet staining analysis relative to control; type: functional; method in brief: as §1
Pseudomonas aeruginosa [30] = assay: Antibiofilm activity against Pseudomonas aeruginosa clinical isolate 53 assessed as inhibition of biofilm formation at sub-inhibitory concentration incubated for 24 hrs by crystal violet staining based microtiter plate method; type: functional, organism-based; method in brief: as §2
Pseudomonas aeruginosa [31] = assay: Antibiofilm activity against Pseudomonas aeruginosa clinical isolate 71 assessed as inhibition of biofilm formation at sub-inhibitory concentration incubated for 24 hrs by crystal violet staining based microtiter plate method; type: functional, organism-based; method in brief: as §2
Pseudomonas aeruginosa [32] = assay: Induction of biofilm degradation of Pseudomonas aeruginosa clinical isolate 53 at 50 uM incubated for 1 hr by crystal violet staining analysis relative to control; type: functional; method in brief: as §1
Pseudomonas aeruginosa [33] = assay: Induction of biofilm degradation of Pseudomonas aeruginosa clinical isolate 40 at sub MIC concentration incubated for 1 hr by crystal violet staining analysis; type: functional; method in brief: as §1
Pseudomonas aeruginosa [34] = assay: Induction of biofilm degradation of Pseudomonas aeruginosa PAO1 at 50 uM incubated for 1 hr by crystal violet staining analysis relative to control; type: functional; method in brief: as §1
Pseudomonas aeruginosa [35] = assay: Antibiofilm activity against Pseudomonas aeruginosa clinical isolate 25 assessed as inhibition of biofilm formation at sub-inhibitory concentration incubated for 24 hrs by crystal violet staining based microtiter plate method; type: functional, organism-based; method in brief: as §2

In the case of `CC(C)C[C@H](NC(=O)[C@H](CC(C)C)NC(=O)[C@H](CCCCN)NC(=O)[C@H](CC(C)C)NC(=O)[C@H](CC(C)C)NC(=O)[C@H](CCCCN)NC(=O)[C@H](CCCCN)NC(=O)[C@H](CC(C)C)NC(=O)[C@H](CC(C)C)NC(=O)[C@H](CCCCN)NC(=O)[C@H](CCCCN)NC(=O)[C@H](CC(C)C)NC(=O)[C@H](CC(C)C)NC(=O)[C@H](CCCCN)NC(=O)[C@@H](N)CC(C)C)C(N)=O`, the Activity (Pseudomonas aeruginosa [1]) is reported as 60%, the Activity (Pseudomonas aeruginosa [2]) is reported as 60% and the inhibition (Pseudomonas aeruginosa [3]) is reported as “Active”. The Activity (Pseudomonas aeruginosa [4]) was 60%, the Activity (Pseudomonas aeruginosa [5]) was 60% and the Activity (Pseudomonas aeruginosa [6]) was “Active”. It also gave an Activity (Pseudomonas aeruginosa [7]) of 60%, an Activity (Pseudomonas aeruginosa [8]) of 60% and an Activity (Pseudomonas aeruginosa [9]) of 60%. The Activity (Pseudomonas aeruginosa [10]) was 60%, the Activity (Pseudomonas aeruginosa [11]) was “Active” and the inhibition (Pseudomonas aeruginosa [12]) was “Active”. For the same compound, the inhibition (Pseudomonas aeruginosa [13]) was “Active”, the Activity (Pseudomonas aeruginosa [14]) was 60% and the inhibition (Pseudomonas aeruginosa [15]) was “Active”. The Activity (Pseudomonas aeruginosa [16]) was 60%, the Activity (Pseudomonas aeruginosa [17]) was “Active” and the inhibition (Pseudomonas aeruginosa [18]) was “Active”. For the same compound, the inhibition (Pseudomonas aeruginosa [19]) was “Active”, the inhibition (Pseudomonas aeruginosa [20]) was “Active” and the Activity (Pseudomonas aeruginosa [21]) was 60%. For the same compound, the inhibition (Pseudomonas aeruginosa [22]) was “Active”, the Activity (Pseudomonas aeruginosa [23]) was 60% and the Activity (Pseudomonas aeruginosa [24]) was 60%. For the same compound, the inhibition (Pseudomonas aeruginosa [25]) was “Active”, the inhibition (Pseudomonas aeruginosa [26]) was “Active” and the Activity (Pseudomonas aeruginosa [27]) was 60%. For the same compound, the inhibition (Pseudomonas aeruginosa [28]) was “Active”, the Activity (Pseudomonas aeruginosa [29]) was 60% and the inhibition (Pseudomonas aeruginosa [30]) was “Active”. The inhibition (Pseudomonas aeruginosa [31]) was “Active”, the Activity (Pseudomonas aeruginosa [32]) was 60% and the Activity (Pseudomonas aeruginosa [33]) was “Active”. For the same compound, the Activity (Pseudomonas aeruginosa [34]) was 60% and the inhibition (Pseudomonas aeruginosa [35]) was “Active”.
